Results reported in ChEMBL document CHEMBL1155274, “Synthesis of some novel pyrazolo[3,4-b]pyridine and pyrazolo[3,4-d]pyrimidine derivatives bearing 5,6-diphenyl-1,2,4-triazine moiety as potential antimicrobial agents” (Eur J Med Chem, 2009).
≈ marks a conversion by molar mass, not a printed value.

Columns and labels:
[1] = system: Escherichia coli; experiment: Antimicrobial activity against Escherichia coli MTCCB 1652 at 30 ug/mL after 16 to 20 hrs by disk diffusion method; format: functional; details: read-out: IZ
How it was run: (§1)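 Nutrient agar disc diffusion against S. aureus MTCCB 737, S. epidermidis MTCCB 1824 and E. coli MTCCB 1652. Tetracycline served as the standard drug, and DMSO served as the blank. The inhibition zone was measured after 16–20 h at 37 °C.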

[2] = system: Staphylococcus epidermidis; experiment: Antimicrobial activity against Staphylococcus epidermidis MTCCB 1824 at 30 ug/mL after 16 to 20 hrs by disk diffusion method; format: functional; details: read-out: IZ; how it was run: as §1
[3] = system: Staphylococcus aureus; experiment: Antimicrobial activity against Staphylococcus aureus MTCCB 737 after 24 hrs by serial dilution method; format: functional; details: MTCCB 737, 24 h
How it was run: (§2)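 Tube serial dilution in nutrient broth at compound levels of 6.25, 12.5, 25, 50 and 100. Each tube received standardized microbial suspension (10^7 cells/mL) and was incubated 24 h at 37 °C. MIC was the lowest concentration preventing growth, i.e. maintaining or reducing inoculum viability.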

[4] = system: Staphylococcus aureus; experiment: Antimicrobial activity against Staphylococcus aureus MTCCB 737 at 30 ug/mL after 16 to 20 hrs by disk diffusion method; format: functional; details: read-out: IZ; how it was run: as §1
[5] = system: Escherichia coli; experiment: Antimicrobial activity against Escherichia coli MTCCB 1652 after 24 hrs by serial dilution method; format: functional; details: MTCCB 1652, 24 h; how it was run: as §2
[6] = system: Staphylococcus aureus; experiment: Antimicrobial activity against Staphylococcus aureus MTCCB 737 at 100 ug/mL after 16 to 20 hrs by disk diffusion method; format: functional; details: read-out: IZ
How it was run: (§3)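 Nutrient agar disc diffusion against bacterial strains, compounds in DMSO at a single test concentration. DMSO blank; tetracycline as reference drug. Plates incubated 16–20 h at 37 °C, and the inhibition zone was measured.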

[7] = system: Staphylococcus epidermidis; experiment: Antimicrobial activity against Staphylococcus epidermidis MTCCB 1824 at 100 ug/mL after 16 to 20 hrs by disk diffusion method; format: functional; details: read-out: IZ; how it was run: as §3
[8] = system: Escherichia coli; experiment: Antimicrobial activity against Escherichia coli MTCCB 1652 at 100 ug/mL after 16 to 20 hrs by disk diffusion method; format: functional; details: read-out: IZ; how it was run: as §3
[9] = system: Artemia salina; experiment: Toxicity against Artemia salina assessed as number of the nauplii died after 24 hrs; format: organism-based; details: in vivo
How it was run: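 Artemia salina eggs were hatched in sea salt water (38 g/L) at 37 °C for 48 h with constant oxygen to give nauplii. Stocks were 10 mg per 2 mL DMSO, and five dilutions were run in triplicate with about 10 nauplii per vial. A DMSO-only vial served as control.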

[10] = system: Aspergillus fumigatus; experiment: Antimicrobial activity against Aspergillus fumigatus at 100 ug/mL after 3 to 4 days by disk diffusion method; details: read-out: IZ
[11] = system: Alternaria alternata; experiment: Antimicrobial activity against Alternaria alternata at 100 ug/mL after 3 to 4 days by disk diffusion method; details: read-out: IZ
[12] = system: Aspergillus niger; experiment: Antimicrobial activity against Aspergillus niger at 100 ug/mL after 3 to 4 days by disk diffusion method; details: read-out: IZ
[13] = system: Aspergillus niger; experiment: Antimicrobial activity against Aspergillus niger after 24 hrs by serial dilution method; format: functional; how it was run: as §2
[14] = system: Alternaria alternata; experiment: Antimicrobial activity against Alternaria alternata after 24 hrs by serial dilution method; format: functional; how it was run: as §2

SMILES	zone of inhibition at 30 µg/mL [1]	zone of inhibition at 30 µg/mL [2]	MIC [3]	zone of inhibition at 30 µg/mL [4]	MIC [5]	zone of inhibition at 100 µg/mL [6]	zone of inhibition at 100 µg/mL [7]	zone of inhibition at 100 µg/mL [8]	LC50 [9]	zone of inhibition at 100 µg/mL [10]	zone of inhibition at 100 µg/mL [11]	zone of inhibition at 100 µg/mL [12]	MIC [13]	MIC [14]
CN(C)[C@@H]1C(O)=C(C(N)=O)C(=O)[C@@]2(O)C(O)=C3C(=O)c4c(O)cccc4[C@@](C)(O)[C@H]3C[C@@H]12 [TETRACYCLINE]	28 mm	25 mm	6.25 µg/mL (≈ 14.1 µM)	30 mm	12.5 µg/mL (≈ 28.1 µM)	–	–	–	–	–	–	–	–	–
CSc1nn(-c2nnc(-c3ccccc3)c(-c3ccccc3)n2)c2nc3c(C#N)c(N)nn3c(N)c12	–	–	50 µg/mL (≈ 102 µM)	–	> 100 µg/mL	24 mm	22 mm	17 mm	2.31 ppm	22 mm	16 mm	18 mm	25 µg/mL (≈ 50.9 µM)	25 µg/mL (≈ 50.9 µM)
Cc1nc2c(c(=O)[nH]1)c1nnc(-c3ccccc3)n1n2-c1nnc(-c2ccccc2)c(-c2ccccc2)n1	–	–	50 µg/mL (≈ 100 µM)	–	25 µg/mL (≈ 50.2 µM)	27 mm	27 mm	26 mm	3.54 ppm	17 mm	8 mm	12 mm	50 µg/mL (≈ 100 µM)	50 µg/mL (≈ 100 µM)
CSc1nn(-c2nnc(-c3ccccc3)c(-c3ccccc3)n2)c2nc(-c3ccccc3)c(C(C)=O)c(N)c12	–	–	–	–	–	16 mm	18 mm	13 mm	–	10 mm	5 mm	4 mm	–	–
CSc1nn(-c2nnc(-c3ccccc3)c(-c3ccccc3)n2)c2nc(-c3ccccc3)c3c(C)c(C#N)c(N)nc3c12	–	–	50 µg/mL (≈ 86.6 µM)	–	25 µg/mL (≈ 43.3 µM)	25 mm	22 mm	19 mm	0.58 ppm	16 mm	9 mm	11 mm	> 100 µg/mL	> 100 µg/mL
CSC(Nc1c(C#N)c(SC)nn1-c1nnc(-c2ccccc2)c(-c2ccccc2)n1)=C(C#N)C#N	–	–	–	–	–	17 mm	21 mm	11 mm	–	9 mm	8 mm	6 mm	–	–
Cc1nc2c(c(NN)nn2-c2nnc(-c3ccccc3)c(-c3ccccc3)n2)c(=O)[nH]1	–	–	–	–	–	18 mm	10 mm	8 mm	–	10 mm	13 mm	11 mm	–	–
N#Cc1c(N)nn2c(N)c3c(nc12)n(-c1nnc(-c2ccccc2)c(-c2ccccc2)n1)n1c(=O)c2ccccc2nc31	–	–	50 µg/mL (≈ 88.9 µM)	–	> 100 µg/mL	26 mm	23 mm	20 mm	1.39 ppm	21 mm	19 mm	19 mm	> 100 µg/mL	50 µg/mL (≈ 88.9 µM)
CSc1nn(-c2nnc(-c3ccccc3)c(-c3ccccc3)n2)c2nc(C)c(C#N)c(N)c12	–	–	–	–	–	19 mm	16 mm	12 mm	–	6 mm	5 mm	7 mm	–	–
CC(=O)c1c(-c2ccccc2)nc2c3c(nn2-c2nnc(-c4ccccc4)c(-c4ccccc4)n2)N(c2ccccc2)C(C)=Nc13	–	–	–	–	–	18 mm	13 mm	10 mm	–	3 mm	9 mm	7 mm	–	–
